# The list is not random: actives were taken first. Their share in the collection is about 2.1%.
# GRK2 inh – inhibitors of human GRK2 displacing RNA aptamer | actives 0.59% (n = 330,000) | P25098 | AID 488847 | inhibition of aptamer binding, % at 10 µM | bead flow cytometry, FAM-aptamer displacement from GRK2;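 active means inhibition of aptamer binding above 40%, roughly 3 SD of noise, on plates passing a quality check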;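 further: median bead fluorescence of bound FAM aptamer so fluorescent compounds give negative values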
# Scp-1 inhibitor – inhibitors of human Scp-1 phosphatase. Recombinant Scp1, phosphopeptide, malachite green phosphate absorbance. inhibition, % at 20 µM. actives 0.88% (n = 340,000). AID 493091;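 active means inhibition above about 50% at 20 µM, limit read from the data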;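 further: plate controls were DMSO wells with enzyme for no effect and wells lacking enzyme for full effect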
# Target sequence (Q9GZU7 76-261 limits assumed): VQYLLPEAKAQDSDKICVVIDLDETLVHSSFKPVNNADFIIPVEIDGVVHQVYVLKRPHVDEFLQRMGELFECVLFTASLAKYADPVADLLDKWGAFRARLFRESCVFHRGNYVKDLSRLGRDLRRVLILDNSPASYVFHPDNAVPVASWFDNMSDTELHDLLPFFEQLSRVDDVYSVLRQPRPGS
#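 Incubation: 45 min enzyme reaction at room temperature / System: truncated SCP-1 phosphatase (76-261aa) / Reagent: Phospho 17-mer peptide substrate / Buffer or medium: Acidic Tris acetate buffer with magnesium and detergent / Signal: absorbance at 630 nm / Doses: one concentration, 20 µM, with 1.0% DMSO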
# DNMT1 block – blocks human DNA methyltransferase DNMT1; AID 588458; P26358; DNMT1 molecular beacon, Hinp1I cleavage, fluorescence; inhibition (reported as % activation of signal), % at 10 µM; actives 0.83% (n = 360,000); in the data active means inhibition above about 50%
# LMPTP block – LMPTP (human) inhibition | P24666 | recombinant LMPTP-A, OMFP fluorogenic substrate, fluorescence intensity | inhibition, % at 20 µM | actives 0.22% (n = 360,000);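 active means compounds that cut the enzyme signal by at least half of the control window in the single-dose screen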;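 further: plate controls were DMSO wells with enzyme plus substrate for no effect and substrate without enzyme for full effect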
# Target sequence (P24666 whole entry, looked up): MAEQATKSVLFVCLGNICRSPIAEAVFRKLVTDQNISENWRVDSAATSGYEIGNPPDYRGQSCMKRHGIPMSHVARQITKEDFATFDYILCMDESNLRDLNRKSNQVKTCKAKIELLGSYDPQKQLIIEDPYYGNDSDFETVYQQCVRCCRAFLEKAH
#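 Material: LMPTP-A; amount: 0.625 nM enzyme; doses: single 20 µM dose; times: reaction 50 min, room temperature, dark; technique: fluorescence intensity of OMFP turnover product; benchmarks: no-enzyme and uninhibited controls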
# SUMO1 PPI mod – SUMO1-SIM interaction modulation; P63165; actives 0.33% (n = 360,000); inhibition, % at 20 µM; SUMO1 binding to a labelled peptide, TR-FRET, 1 h; AID 602429; in the data active means inhibition above about 37%
# Target sequence (P63165 whole entry, looked up): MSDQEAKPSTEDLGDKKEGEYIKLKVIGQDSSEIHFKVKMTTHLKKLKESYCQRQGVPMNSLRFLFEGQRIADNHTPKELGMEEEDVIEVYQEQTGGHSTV
# STEP inh – inhibitors of human striatal-enriched phosphatase STEP | recombinant STEP, OMFP fluorogenic substrate, fluorescence | inhibition, % at 20 µM | actives 0.25% (n = 360,000);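 active means inhibition at 20 µM, scaled per plate between control wells, above about 37%, limit read from the data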;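 further: 0% = DMSO with enzyme and substrate and 100% = substrate only without enzyme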
#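 Assay system: isolated STEP enzyme / Timing: 20 min at room temperature, dark / Doses: 20 µM, 1% DMSO / Technique: fluorescence intensity, excitation 480 nm, emission 540 nm / Reagent: fluorogenic phosphatase substrate OMFP at 25 µM final / Measure: percent inhibition scaled to no-enzyme and uninhibited-enzyme controls, plate-pattern corrected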
# Scp-1 conf – confirmation of human Scp-1 phosphatase inhibitors; shares compounds with Scp-1 inhibitor; recombinant SCP-1 catalytic domain, phosphate release, malachite green absorbance; inhibition, % at 20 µM; actives 61% (n = 2,500);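 further: plate controls were DMSO with enzyme for no effect and buffer wells lacking enzyme for full effect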
# MG interference – interferes with malachite green readout, flagging false Scp-1 hits; AID 540313; shares compounds with Scp-1 inhibitor; Colorimetric interference counterscreen, malachite green absorbance 630 nm; apparent inhibition (interference), % at 20 µM; 2,500 tested, under 10 active;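 further: compounds added after enzyme reaction finished so only phosphate colour detection is probed; plate controls were DMSO wells with completed Scp-1 reaction for no effect and substrate wells lacking enzyme for full effect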
# Scp1 DSF – validation of human Scp-1 inhibitors by thermal shift binding; shares compounds with Scp-1 inhibitor; Recombinant SCP1, Sypro Orange thermal shift Tm; thermal shift relative to vanadate control, % at 40 µM; actives 25% (n = 1,500);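 active means substances whose mean melting-temperature shift, as a percentage of the reference inhibitor's shift, reaches about 5.3%, limit read from the data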;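 further: 0% = Tm of DMSO wells and 100% = Tm with sodium orthovanadate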
# An asterisk follows results filed as active; nt = not tested or not shown.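 How the source made its calls, unless noted: active means inhibition of at least 30% at 20 µM; inactive means the rest.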
SMILES,GRK2 inh,Scp-1 inhibitor,DNMT1 block,LMPTP block,SUMO1 PPI mod,STEP inh,Scp-1 conf,MG interference,others
Cc1ccccc1-c1nnc(SC(C)C(=O)NC2CCCC2)o1 (stereo not given),4.0,-2.2,3.9,0.1,6.4,-1.5,nt,nt,
O=[N+]([O-])c1ccc(Cl)cc1Sc1nc2ccccc2o1,0.0,-9.5,7.2,3.1,-25.8,2.7,nt,nt,
O=c1cc2c(c(-c3ccccc3)n1Cc1ccccc1)[C@@H](CCO)NC2,nt,-13.8,-2.8,-1.4,2.7,2.1,nt,nt,
COc1ccccc1OCCn1c(SCC(=O)O)nc2ccccc21,4.0,62.0*,16.5,-1.6,2.3,2.8,50.3*,-8.4,Scp1 DSF=-15.6
CCCCNC(=O)C(NC(=O)c1ccc2c(c1)OCO2)C(=O)c1ccccc1 (stereo not given),nt,nt,nt,-0.1,-2.6,nt,nt,nt,
O=C(COc1ccc2c(-c3ccccc3)cc(=O)oc2c1)N1C[C@H]2C[C@@H](C1)c1cccc(=O)n1C2,nt,nt,10.4,0.2,-24.3,0.0,nt,nt,
Cc1ccc(C)c(OCCn2ccnc2)c1,9.0,59.1*,1.9,0.4,6.2,-3.0,39.0*,-10.6,Scp1 DSF=-13.8
O=C(CNC(=O)C12CC3CC(CC(C3)C1)C2)Nc1ncccc1O,1.0,-3.4,-0.6,-1.4,-4.0,-2.6,nt,nt,
Cc1nnc(SCC(=O)Nc2nsc(-c3ccc(Cl)cc3)n2)s1,0.0,69.6*,45.3,2.9,-8.7,12.8,43.0*,-14.5,Scp1 DSF=-9.4
C[N+]1(CCCOC(=O)C2(c3ccccc3)CCCC2)CCOCC1,0.0,73.6*,-1.1,-0.3,21.5,-1.2,37.1*,-13.9,Scp1 DSF=1.1
O=c1oc2ccccc2c2c1ccc1ccccc12,0.0,79.6*,23.4,2.9,-26.4,1.0,25.3,-20.0,
Cc1ccc(NC(=O)CN2C(=O)N/C(=C/c3ccccc3OCc3cccc(C(=O)O)c3)C2=O)cc1,4.0,25.1,3.0,0.8,-16.6,0.1,nt,nt,
Cc1onc(-c2c(F)cccc2Cl)c1C(=O)NCCN1CCNC1=O,4.0,-13.6,1.2,1.1,3.8,-1.0,-5.9,-10.9,
CC1(C)SC(C)(C)N(C=O)C1C(=O)O (stereo not given),nt,-2.7,9.2,0.4,-1.0,-1.9,nt,nt,
COc1ccc(NC(=O)[C@@H]2O[C@H](CO)[C@H](O)[C@H](O)[C@H]2O)cc1F,nt,nt,3.2,-1.6,0.8,0.9,nt,nt,
CCOC(=O)c1ccc(Cl)c(NC(=O)c2ccc(-c3ccccc3)cc2)c1,0.0,-3.8,27.4,-2.2,-4.8,1.7,nt,nt,
CC1=NNC(=O)C1CCC(=O)N/N=C/c1c(Cl)cccc1Cl (stereo not given),2.0,4.7,-1.8,-0.1,-1.3,0.7,-7.8,-6.2,
C/C(=N/NC(N)=S)c1cc2ccc(O)cc2oc1=O,17.0,54.9*,46.6,10.2,-1.5,-3.2,35.9*,-12.3,Scp1 DSF=4.5
CCSc1nnc(NC(=O)CSc2sc3c(O)cc(=O)[nH]c3c2C#N)s1,8.0,77.3*,77.1*,61.6*,35.6,29.9,49.1*,-13.1,Scp1 DSF=12.9*

# Screening data as filed in PubChem.
